Series [1] can be described thus: Toxicity in athymic nude mouse xenografted with human HCT-116 cells assessed as behavioural changes in at 40 mg/kg, ip administered twice a week measured after 14 days. The format is organism-based. The conditions noted are these: in vivo, 336 h, time 14 day. (In general: A xenograft is tissue or cells of one species grown in another, often human tumour cells in immunodeficient mice.)

For series [2], the system named is HCT-116. As to the kind of experiment: Induction of apoptosis in human HCT-116 cells assessed as fold increase in caspase 3/7 activity incubated for 72 hrs by Caspase-Glo 3/7 reagent based microplate reader analysis. The format is functional.
Series [3] deals with HCT-116. The series can be described thus: Induction of miR-15b mediated pim-1 expression in human HCT-116 cells assessed as increase in luciferase activity at 3 uM incubated for 72 hrs by luminometer analysis. The format is functional, cell-based. In outline:
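HCT-116 cells (3 x 10^4 per 24-well well) co-transfected via PEI F25-LMW with 125 ng pGL3 luciferase reporter carrying Pim-1 3′UTR, intact or miR-15b-seed-mutated. After 48 h, 1 or 3 µM in IMDM/10% FCS was added for 24 h at 37°C. Lysate was mixed with luciferase substrate and read on a luminometer.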

Series [4] has as its system HCT-116. As to the kind of experiment: Synergistic antitumor activity against PEI complexed siRNA-mediated Pim-1 knockout human HCT-116 cells xenografted in athymic nude mouse assessed as tumor growth inhibition at 70 mg/kg, ip administered on day 3 to 4 measured after 14 days. The format is functional. The conditions noted are these: HCT-116, 336 h, time 14 day, read-out: TGI.

Series [5] in a line: Toxicity in athymic nude mouse xenografted with human HCT-116 cells assessed as change in body weight at 40 mg/kg, ip administered twice a week measured after 14 days. It is filed as organism-based. The conditions noted are these: in vivo, 336 h, time 14 day.
Series [6] relates to HCT-116. The series can be described thus: Antitumor activity against PEI complexed siRNA-mediated Pim-1 knockout human HCT-116 cells xenografted in athymic nude mouse assessed as increase in pim-1 levels in tumor at 40 to 70 mg/kg, ip administered on day 3 to 4 measured after 14 days by immunohistochemical staining based analysis. The settings on record: dose 40-70 mg/kg, time 14.0 day. The format is functional, organism-based. In outline:
(§1)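 Nude mice (Foxn1nu, 6–8 weeks) carried s.c. HCT-116 flank tumours (1.5 x 10^6 cells) and were randomized at 40–50 mm3, n = 12 tumours/group. PEI F25-LMW-complexed siRNA (Pim-1 or control) was given at 10 µg i.p. every 2–3 days; 70 or 40 mg/kg in PBS was given i.p. every 3–4 days. Paraffin tumour sections were stained for Pim-1 and ranked 0–4.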

A short description of series [7]: Toxicity in athymic nude mouse xenografted with human HCT-116 cells assessed as change in body weight at 70 mg/kg, ip administered twice a week measured after 14 days. It is filed as organism-based. The settings on record: in vivo, 336 h, time 14 day.
Series [8] is described as follows: Downregulation of miR-15b expression in human HCT-116 cells at 3 uM incubated for 24 hrs by […] analysis. The format is functional. For orientation: In western blotting, separated proteins are transferred to a membrane and probed.
Series [9] concerns HCT-116. As to the kind of experiment: Antiproliferative activity against siRNA-mediated Pim-1 knockout human HCT-116 cells assessed as increase in pim-1 mRNA levels measured after 24 hrs by q-PCR analysis. The conditions noted are these: dose 1-3 µM. The format is functional, cell-based. The method in brief:
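HCT-116 cells seeded at 3.5 x 10^5 per six-well well under standard conditions, then exposed 24 h at 37°C to 1 or 3 µM in IMDM/10% FCS. Total RNA was extracted by phenol/chloroform, and Pim-1 mRNA was measured by SYBR Green qPCR run in parallel with actin. Levels were expressed as 2^CP(target)/2^CP(actin).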

Series [10] deals with HCT-116. The series can be described thus: Synergistic antitumor activity against human HCT-116 cells xenografted in athymic nude mouse assessed as tumor growth inhibition at 70 mg/kg, ip administered on day 3 to 4 measured after 14 days. It is filed as functional. The settings on record: HCT-116, 336 h, time 14 day, read-out: TGI.
The subject of series [11] is HCT-116. As to the kind of experiment: Synergistic antitumor activity against PEI complexed siRNA-mediated Pim-1 knockout human HCT-116 cells xenografted in athymic nude mouse assessed as tumor growth inhibition at 40 mg/kg, ip administered on day 3 to 4 measured after 14 days. The settings on record: HCT-116, 336 h, time 14 day, read-out: TGI. It is filed as functional.

The test system of series [12] is HCT-116. The series can be described thus: Synergistic antitumor activity against PEI complexed siRNA treated human HCT-116 cells xenografted in athymic nude mouse assessed as tumor growth inhibition at 40 mg/kg, ip administered on day 3 to 4 measured after 14 days. It is filed as functional. The conditions noted are these: HCT-116, 336 h, time 14 day, read-out: TGI.

In series [13] the test system is HCT-116. The series can be described thus: cells. The settings on record: Homo sapiens, HCT-116, 72 h.
The nature of series [14]: Toxicity in athymic nude mouse xenografted with human HCT-116 cells assessed as behavioural changes in at 70 mg/kg, ip administered twice a week measured after 14 days. It is filed as organism-based. The settings on record: in vivo, 336 h, time 14 day.
Series [15] has as its system HCT-116. As to the kind of experiment: Induction of apoptosis in siRNA-mediated Pim-1 knockout human HCT-116 cells assessed as fold increase in caspase 3/7 activity incubated for 72 hrs by Caspase-Glo 3/7 reagent based microplate reader analysis. The format is functional. The method in brief: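 HCT-116 cells, 5 x 10^2 per well, transfected with 20 nM siPim-1 […], held 72 h at 37°C. Caspase substrate diluted 1:5 in serum-free medium added for 1 h at room temperature in the dark; luminescence read. Signal normalized to a parallel WST-1 assay on the same plate. Means ± SEM.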

Series [16] deals with HCT-116. As to the kind of experiment: Antitumor activity against PEI complexed siRNA-mediated luciferase knockout human HCT-116 cells xenografted in athymic nude mouse assessed as increase in pim-1 levels in tumor at 40 to 70 mg/kg, ip administered on day 3 to 4 measured after 14 days by immunohistochemical staining based analysis. The conditions noted are these: dose 40-70 mg/kg, time 14.0 day. The format is functional, organism-based. In outline: as §1

For series [17], the system named is HCT-116. The series can be described thus: Synergistic antitumor activity against PEI complexed siRNA-mediated luciferase knockout human HCT-116 cells xenografted in athymic nude mouse assessed as tumor growth inhibition at 70 mg/kg, ip administered on day 3 to 4 measured after 14 days. The settings on record: HCT-116, 336 h, time 14 day, read-out: TGI. It is filed as functional.

Series [18] has as its system HCT-116. As to the kind of experiment: cells. The settings on record: Homo sapiens, HCT-116, 72 h. The source holds these as a separate data set.
Series [19] relates to HCT-116. As to the kind of experiment: Downregulation of p-STAT3 levels at serine 727 residue in human HCT-116 cells at 2 uM incubated for 24 hrs by Western blotting analysis. The format is functional, cell-based. The method in brief:
(§2)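 HCT-116 lysates were made on ice in PBS with 1 mM EDTA, 1% NP-40, protease and phosphatase inhibitors, then sonicated and cleared by centrifugation. Protein was measured by DC assay. 40 µg ran on 10% SDS-PAGE and went onto PVDF (0.45 µm). Blocking used 5% milk/TBST; primary antibodies ran overnight at 4°C, then HRP secondaries for 1 h. Detection was ECL with densitometric quantitation of scanned bands.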

Series [20] relates to HCT-116. The series can be described thus: Antiproliferative activity against siRNA-mediated Pim-1 knockout human HCT-116 cells assessed as reduction in cell viability measured after 72 hrs. The conditions noted are these: dose 0.066-66 µM. It is filed as functional, cell-based. The method in brief:
(§3)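 HCT-116 (1 x 10^3/well) or LS174T (3 x 10^3/well) cells were grown in IMDM/10% FCS at 37°C, 5% CO2. The medium was replaced with IMDM/10% FCS containing the inhibitor at the indicated concentrations, and cells were kept 72 h at 37°C. Inhibitor stock was 20 mg/ml in DMSO, diluted in PBS or medium.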

Series [21] concerns HCT-116. As to the kind of experiment: Downregulation of p-p21 levels in human HCT-116 cells at 2 uM incubated for 24 hrs by Western blotting analysis. It is filed as functional, cell-based. In outline:
as §2

In series [22] the test system is HCT-116. The series can be described thus: Downregulation of E-cadherin levels in human HCT-116 cells at 2 uM incubated for 24 hrs by Western blotting analysis. The format is functional, cell-based. In outline:
as §2

The next series deals with LS174T. As to the kind of experiment: Antiproliferative activity against siRNA-mediated Pim-1 knockout human LS174T cells assessed as reduction in cell viability measured after 72 hrs. The settings on record: dose 0.13-130 µM. It is filed as functional, cell-based. The method in brief: as §3
Series [23] deals with HCT-116. The series can be described thus: Induction of apoptosis in siRNA-mediated Pim-1 knockout human HCT-116 cells assessed as increase in caspase 3/7 activity at 0.7 uM incubated for 72 hrs by Caspase-Glo 3/7 reagent based microplate reader analysis. The format is functional, cell-based. In outline:
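HCT-116 cells (1 x 10^3/well) were exposed to the inhibitor in IMDM/10% FCS for 72 h at 37°C. Caspase-3/7 was read by Caspase-Glo 3/7: substrate diluted 1:5 in serum-free medium, 1 h at room temperature in the dark, then luminescence. A WST-1 assay run in parallel on the same plate normalized for cell density.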

Series [24] relates to HCT-116. The series can be described thus: Downregulation of c-Myc levels in human HCT-116 cells at 2 uM incubated for 24 hrs by Western blotting analysis. The format is functional, cell-based. The method in brief:
as §2

Series [25] concerns HCT-116. The series can be described thus: Downregulation of pim-1 levels in human HCT-116 cells at 2 uM incubated for 24 hrs by Western blotting analysis. The format is functional, cell-based. The method in brief: as §2

Activity calls are given as the source filed them. The rule behind the calls is not given here.

What is called IC50 is the concentration at which inhibition is half-maximal. On to `O=c1[nH]cc(F)c(=O)[nH]1` [FLUOROURACIL], for which the Activity entry was “Non-Toxic” in [1]; “Non-Toxic” in series [5]; “Toxic” in series [7]; 40% in [8]; “Dose-Dependent Effect” in the series on HCT-116 [9]; “Toxic” in series [14]. Further, the figures for the “fold change (FC)” value in the series on HCT-116 [2] and in the series on HCT-116 [15] were roughly 1.7 and 1.4, respectively. Moreover, the outcome with HCT-116 [3], with HCT-116 [6] and in the series with HCT-116 [16] was Active. Besides, the inhibition in vivo at 70 mg/kg was roughly 30% with HCT-116 [4], roughly 40% in the series with HCT-116 [10] and roughly 30% with HCT-116 [17]. In addition, the values for the inhibition in vivo at 40 mg/kg in the series on HCT-116 [11] and with HCT-116 [12] were roughly 60% and roughly 20%, respectively. The IC50 in the series on HCT-116 [13] was 3.2 µM; in the series with HCT-116 [18], 10.1 µM.
For the compound `Cn1c2c(c3ccc(Cl)c(Cl)c31)C(C#N)C1(CCNCC1)NC2=O` (stereo unspecified), the outcome with HCT-116 [19], in the series on HCT-116 [21], in the series on HCT-116 [22], in the series on HCT-116 [23], in the series on HCT-116 [24] and in the series on HCT-116 [25] was Active. Besides, the Activity entry in the series on HCT-116 [20] and in the series on LS174T was “Dose-Dependent Effect” each time.

The values are drawn from ChEMBL document CHEMBL5647689, “Functional role and therapeutic potential of the pim-1 kinase in colon carcinoma” (Neoplasia, 2013).
